Here are results for 16 molecules from PubChem BioAssay.

Assay [1] is described as follows: reducers of endogenous Her2 protein level, primary screen, SKBR3 breast tumor cells, AlphaScreen, ATP viability (AID 461;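 active = Her2 level under about 52% in both replicate screens, with viability over 70% of control, limit read from the data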;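 as to Her2 level: lower value means less Her2 protein in the cells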;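 as to viability: percent of carrier control wells set as 100% viability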). The settings on record: 18-24 h, measured here: SKBR3 viability, ATP luminescence, at 10 µM.
Assay [2] deals with Receptor tyrosine-protein kinase erbB-2 (Homo sapiens) (UniProt P04626). The description is as above. Conditions: 18-24 h, at 10 µM, stronger effect = lower value.
Assay [3] is described as follows: SK-BR-3 cell growth inhibitors, pilot screen, 24 h, human (AID 572;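 active = viability at or below 10% of carrier control in both of two separate runs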;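 also: compound exposure lasted between 18 and 24 h rather than exactly 24 h; 100% = carrier-treated control wells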). Conditions: SK-BR-3 viability, CellTiter-Glo luminescence, at 10 µM, stronger effect = lower value.
Assay [4] in a line: HUVEC growth inhibition – cell-based, human, primary screen (AID 575;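 active = viability at or below 30% in both replicate assays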;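 also: 100% = median of untreated cell wells with 0.1% DMSO on each plate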). Conditions: HUVEC proliferation, CellTiter-Glo luminescence, 72 h; at 10 µM; stronger effect = lower value. The gist of the method:
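Assay system: primary human umbilical vein endothelial cells / Buffer or medium: endothelial basal medium with 2% FBS plus growth supplements / Compound dosing: one dose, 10 µM final, 0.1% DMSO / Timing: 72 h treatment at 37 °C / Signal: CTG luminescence / Benchmarks: 32 DMSO-only cell-control wells (high), 32 MePR drug-control wells (low) per plate / Plate: collagen-coated 384-well format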

Assay [5] can be described thus: growth inhibitors of H69AR lung tumor, primary screen, human, duplicate replicates (AID 580).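 Also: 100% = mean luminescence of untreated wells and 0% = no signal.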 Conditions: H69AR lung tumor cells viability, ATP luminescence, 72 h; at 10 µM; stronger effect = lower value.
Assay [6] can be described thus: reversal of MRP1-mediated doxorubicin resistance, pilot screen, H69AR cells, doxorubicin co-treatment (AID 601;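 active = viability loss from added drug above about 55%, and viability with drug at most 40%, in both replicates, limit read from the data, passing the limit was not always enough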). The settings on record: CellTiter-Glo, 72 h, at 10 µM; for differential viability (reversal): stronger effect = higher value.
Assay [7] is described as follows: 384-well plate pilot, post-Golgi transport modulator project, inhibition of yeast transport mutant growth (AID 636; in the data active = inhibition above about 31%). Conditions: absorbance 615 nm, about 18 h, stronger effect = higher value.
Assay [8] is described as follows: growth suppression of yeast trafficking mutant, preliminary HTS, modulators of trafficking downstream of Golgi apparatus project, 1536-format plate, OD 615 nm (AID 637; in the data active = inhibition above about 30%). The settings on record: yeast transport mutant growth, absorbance 615 nm, 18 h; stronger effect = higher value.
The mark [9] stands for this setting: H69AR cells + 2 uM doxorubicin, measured here: viability with 2 uM doxorubicin, stronger effect = lower value.
Where [10] appears, read: H69AR cells, compound alone cytotoxicity.

Activity calls are given as the source filed them.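 The calls were made as follows, unless noted: active = viability at or under a set limit in both replicates, limit being median viability minus 3 SD (cut at about 48% in these data, passing the limit was not always enough); inconclusive = at or under the limit in just one replicate; inactive = at or above the limit in both replicates.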

Sequence of Receptor tyrosine-protein kinase erbB-2 (Homo sapiens) (P04626 whole entry, looked up): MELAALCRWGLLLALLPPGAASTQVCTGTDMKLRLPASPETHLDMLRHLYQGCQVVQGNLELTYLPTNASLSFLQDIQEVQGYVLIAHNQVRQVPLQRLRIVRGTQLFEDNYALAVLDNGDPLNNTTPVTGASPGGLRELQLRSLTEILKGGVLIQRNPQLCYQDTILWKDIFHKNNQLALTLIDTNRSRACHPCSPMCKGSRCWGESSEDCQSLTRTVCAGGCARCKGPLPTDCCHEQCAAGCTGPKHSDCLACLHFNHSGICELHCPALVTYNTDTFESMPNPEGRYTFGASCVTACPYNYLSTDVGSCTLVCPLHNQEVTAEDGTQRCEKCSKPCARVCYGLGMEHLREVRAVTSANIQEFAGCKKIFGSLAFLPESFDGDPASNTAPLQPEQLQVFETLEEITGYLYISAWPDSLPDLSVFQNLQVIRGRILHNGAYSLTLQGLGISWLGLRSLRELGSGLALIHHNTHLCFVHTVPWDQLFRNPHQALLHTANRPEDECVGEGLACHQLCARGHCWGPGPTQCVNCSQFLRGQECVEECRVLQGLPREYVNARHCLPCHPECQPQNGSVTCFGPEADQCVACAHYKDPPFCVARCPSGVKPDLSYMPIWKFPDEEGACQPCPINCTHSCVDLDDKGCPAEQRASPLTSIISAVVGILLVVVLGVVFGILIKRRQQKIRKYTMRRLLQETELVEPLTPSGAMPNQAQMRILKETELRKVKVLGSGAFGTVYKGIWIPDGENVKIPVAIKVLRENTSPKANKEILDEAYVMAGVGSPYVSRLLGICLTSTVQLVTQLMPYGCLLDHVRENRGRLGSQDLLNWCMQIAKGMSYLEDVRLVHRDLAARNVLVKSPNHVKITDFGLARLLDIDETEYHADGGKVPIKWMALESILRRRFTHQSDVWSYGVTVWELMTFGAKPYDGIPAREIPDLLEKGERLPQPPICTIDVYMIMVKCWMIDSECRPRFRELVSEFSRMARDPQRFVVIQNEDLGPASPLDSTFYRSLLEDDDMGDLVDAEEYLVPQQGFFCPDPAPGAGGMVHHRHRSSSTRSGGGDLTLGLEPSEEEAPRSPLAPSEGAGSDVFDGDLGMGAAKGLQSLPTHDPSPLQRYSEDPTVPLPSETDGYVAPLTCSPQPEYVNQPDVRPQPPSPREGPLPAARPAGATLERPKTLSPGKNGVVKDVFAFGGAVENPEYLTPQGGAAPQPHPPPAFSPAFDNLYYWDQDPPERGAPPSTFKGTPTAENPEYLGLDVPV

As to `COCCn1c(=O)[nH]c2cc(C(=O)N3CCN(Cc4ccc5c(c4)OCO5)CC3)ccc2c1=O`, the viability in assay [1] is 93.5%; in assay [3] it was 93.5% (inactive); in assay [4], 117% (inactive); in assay [5], 93.1% (inactive); in assay [6] (setting [9]), 94.9%; in assay [6] (setting [10]) it was 93.1%. Moreover, the Her2 level in assay [2] is 106% (inactive). Besides, the differential viability (reversal) in assay [6] (H69AR cells + 2 uM doxorubicin) is -1.86% (inactive). For the same molecule, the inhibition in assay [7] is 1.47% (inactive); in assay [8], 9.34% (inactive).

Turning to `CC(Oc1ccccc1)C(=O)Nc1ccc(S(=O)(=O)NCC2CCCO2)cc1` (stereo not given), the viability was 89.5% in assay [1]; 89.5% (inactive) in assay [3]; 101% (inactive) in assay [4]; 98.7% (inactive) in assay [5]; 94.6% in assay [6] (setting [9]); 98.7% in assay [6] (setting [10]). Besides, in assay [2], the Her2 level is 94.5% (inactive). Besides, the differential viability (reversal) in assay [6] (H69AR cells + 2 uM doxorubicin) was 4.12% (inactive). The inhibition in assay [7] was -1.73% (inactive); in assay [8] it was -5.71% (inactive).

Consider `Cc1nc(-c2cccc(-c3noc(C)n3)c2)no1`, for which the viability was 87.5% in assay [1]; 87.5% (inactive) in assay [3]; 86.1% (inactive) in assay [4]; 102% (inactive) in assay [5]; 95.8% in assay [6] (setting [9]); 102% in assay [6] (setting [10]). Further, the Her2 level in assay [2] was 99% (inactive). Besides, the differential viability (reversal) in assay [6] (H69AR cells + 2 uM doxorubicin) was 5.99% (inactive). Moreover, the inhibition in assay [7] was -5.54% (inactive); in assay [8] it was -1.48% (inactive).

As for `O=c1[nH]c2ccc(S(=O)(=O)N3CCN(C4CCCCC4)CC3)cc2[nH]c1=O`, the viability in assay [1] is 90.5%; in assay [3] it was 90.5% (inactive); in assay [4], 91.8% (inactive); in assay [5], 103% (inactive); in assay [6] (setting [9]), 93.7%; in assay [6] (setting [10]), 103%. Besides, in assay [2], the Her2 level is 104% (inactive). For the same molecule, the differential viability (reversal) in assay [6] (H69AR cells + 2 uM doxorubicin) was 9.67% (inactive). The inhibition in assay [7] is 0.92% (inactive); in assay [8], -12.6% (inactive).

With `CCC(C)(C(=O)NC1CCCC1)N(Cc1cccs1)C(=O)Cc1cccs1` (stereo not given), the viability in assay [1] was 122%; in assay [3], 122% (inactive); in assay [4] it was 103% (inactive); in assay [5] it was 96.8% (inactive); in assay [6] (setting [9]) it was 81.3%; in assay [6] (setting [10]), 96.8%. In addition, in assay [2], the Her2 level is 93% (inactive). The differential viability (reversal) in assay [6] (H69AR cells + 2 uM doxorubicin) is 15.6% (inactive). For the same molecule, the inhibition in assay [7] is -7.53% (inactive); in assay [8], -0.63% (inactive).

As for `CCOC(=O)C1=C(N)OC2=C(C(=O)CC(C)(C)C2)C1c1ccoc1` (stereo not given), the viability in assay [1] was 80%; in assay [3], 80% (inactive); in assay [4], 112% (inactive); in assay [5], 96.3% (inactive); in assay [6] (setting [9]) it was 87.7%; in assay [6] (setting [10]), 96.3%. In assay [2], the Her2 level is 107% (inactive). Moreover, the differential viability (reversal) in assay [6] (H69AR cells + 2 uM doxorubicin) was 8.7% (inactive). Further, the results for the inhibition in assay [7] and in assay [8] were -5.53% (inactive) and -8.33% (inactive), respectively.

Regarding `O=C(NC1CCCCC1)N(Cc1ccc(F)cc1)Cc1nc2ccccc2c(=O)[nH]1`, the viability in assay [1] was 98.5%; in assay [3], 98.5% (inactive); in assay [4], 78.2% (inactive); in assay [5], 100% (inactive); in assay [6] (setting [9]), 92.4%; in assay [6] (setting [10]), 100%. For the same molecule, in assay [2], the Her2 level is 80% (inactive). The differential viability (reversal) in assay [6] (H69AR cells + 2 uM doxorubicin) was 7.63% (inactive). In addition, the inhibition in assay [7] is -5.66% (inactive); in assay [8], -1.83% (inactive).

For the molecule `O=C(COC(=O)c1cc(S(=O)(=O)N2CCOCC2)ccc1O)NCC1CCCO1` (stereo not given), the viability in assay [1] was 91.5%; in assay [3], 91.5% (inactive); in assay [4], 98.7% (inactive); in assay [5], 91% (inactive); in assay [6] (setting [9]), 94.5%; in assay [6] (setting [10]), 91%. Also, the Her2 level in assay [2] is 85.5% (inactive). The differential viability (reversal) in assay [6] (H69AR cells + 2 uM doxorubicin) was -3.47% (inactive). The inhibition in assay [7] is -6.4% (inactive); in assay [8] it was 8.36% (inactive).

Regarding `Cc1cccc2cc(CN(Cc3nnnn3C3CCCC3)C3CCCCC3)c(=O)[nH]c12`, the viability in assay [1] is 84.5%; in assay [3], 84.5% (inactive); in assay [4], 72.7% (inactive); in assay [5], 79.4% (inactive); in assay [6] (setting [9]) it was 78.9%; in assay [6] (setting [10]) it was 79.4%. For the same molecule, the Her2 level in assay [2] was 109% (inactive). Further, in assay [6] (H69AR cells + 2 uM doxorubicin), the differential viability (reversal) was 0.525% (inactive). Besides, the inhibition in assay [7] is -1.71% (inactive); in assay [8] it was -10.2% (inactive).

For the molecule `CC12CCC(C(=O)O)(c3nc(C#N)c(C#N)nc31)C2(C)C` (stereo not given), the viability was 106% in assay [1]; 106% (inactive) in assay [3]; 115% (inactive) in assay [4]; 91.6% (inactive) in assay [5]; 84.8% in assay [6] (setting [9]); 91.6% in assay [6] (setting [10]). In addition, in assay [2], the Her2 level is 96.5% (inactive). The differential viability (reversal) in assay [6] (H69AR cells + 2 uM doxorubicin) was 6.8% (inactive). Moreover, the values for the inhibition in assay [7] and in assay [8] were -6.27% (inactive) and 6.07% (inactive), respectively.

Turning to `O=C(CSc1nc(O)cc(=O)n1-c1ccccc1)N1CCCCC1`, the viability in assay [1] was 100%; in assay [3], 100% (inactive); in assay [4] it was 80.8% (inactive); in assay [5], 98.8% (inactive); in assay [6] (setting [9]), 96.4%; in assay [6] (setting [10]), 98.8%. Moreover, the Her2 level in assay [2] was 77% (inactive). The differential viability (reversal) in assay [6] (H69AR cells + 2 uM doxorubicin) is 2.4% (inactive). Further, the inhibition in assay [7] was -6.44% (inactive); in assay [8], 3.97% (inactive).

In the case of `Cc1ccccc1OCc1nnc(SCC(=O)NCc2ccccc2)n1C`, the viability in assay [1] was 96%; in assay [3], 96% (inactive); in assay [4] it was 88.4% (inactive); in assay [5], 104% (inactive); in assay [6] (setting [9]), 95.2%; in assay [6] (setting [10]), 104%. Further, the Her2 level in assay [2] is 84.5% (inactive). Further, the differential viability (reversal) in assay [6] (H69AR cells + 2 uM doxorubicin) is 8.75% (inactive). For the same molecule, the figures for the inhibition in assay [7] and in assay [8] were -4.66% (inactive) and -3.02% (inactive), respectively.

`Cc1cc(=O)oc(C)c1C(=O)O`: the viability was 102% in assay [1]; 102% (inactive) in assay [3]; 97.1% (inactive) in assay [4]; 92% (inactive) in assay [5]; 84.7% in assay [6] (setting [9]); 92% in assay [6] (setting [10]). In addition, the Her2 level in assay [2] was 118% (inactive). For the same molecule, the differential viability (reversal) in assay [6] (H69AR cells + 2 uM doxorubicin) was 7.3% (inactive). In addition, the inhibition in assay [7] was -6.1% (inactive); in assay [8] it was 9.34% (inactive).

For the molecule `O=C1CC(c2ccco2)CC(O)=C1C=NCC1NCCc2ccccc21` (stereo not given), the viability in assay [1] is 78.5%; in assay [3] it was 78.5% (inactive); in assay [4] it was 91.5% (inactive); in assay [5], 90.7% (inactive); in assay [6] (setting [9]), 94.1%; in assay [6] (setting [10]), 90.7%. Further, in assay [2], the Her2 level is 98.5% (inactive). Moreover, in assay [6] (H69AR cells + 2 uM doxorubicin), the differential viability (reversal) is -3.47% (inactive). Also, the inhibition in assay [7] is -0.92% (inactive); in assay [8], 7.14% (inactive).

On to `COc1ccc(-c2c(=O)n(OCc3ccccn3)c3ccccc3[n+]2[O-])cc1OC`, for which the viability in assay [1] is 105%; in assay [3], 105% (inactive); in assay [4], 87.6% (inactive); in assay [5] it was 89.2% (inactive); in assay [6] (setting [9]), 91.6%; in assay [6] (setting [10]), 89.2%. For the same molecule, the Her2 level in assay [2] is 98% (inactive). Further, in assay [6] (H69AR cells + 2 uM doxorubicin), the differential viability (reversal) is -2.4% (inactive). The inhibition is -4% (inactive) in assay [7] and -3.65% (inactive) in assay [8].

On to `O=C(c1ccccc1)N1CCN(CC2CC=CCC2)CC1` (stereo not given), for which the viability in assay [1] is 82.5%; in assay [3], 82.5% (inactive); in assay [4], 102% (inactive); in assay [5], 96.1% (inactive); in assay [6] (setting [9]), 93.5%; in assay [6] (setting [10]) it was 96.1%. In addition, the Her2 level in assay [2] was 79% (inactive). Moreover, the differential viability (reversal) in assay [6] (H69AR cells + 2 uM doxorubicin) was 2.54% (inactive). For the same molecule, the inhibition was -6.05% (inactive) in assay [7] and 2.5% (inactive) in assay [8].
